ChEMBL document CHEMBL1140055, “Mixed-lineage kinase 1 and mixed-lineage kinase 3 subtype-selective dihydronaphthyl[3,4-a]pyrrolo[3,4-c]carbazole-5-ones: optimization, mixed-lineage kinase 1 crystallography, and oral in vivo activity in 1-methyl-4-phenyltetrahydropyridine models” (J Med Chem, 2008)

Experiments:
[1] = target: T1, Mitogen-activated protein kinase kinase kinase 9 (Homo sapiens, UniProt P80192); assay: Inhibition of GST-fused human MLK1
Procedure, shortened: (§1)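 GST fusions of human MLK kinase domains from baculovirus (50 ng MLK1_KD, 150 ng MLK2_KD/LZ, 100 ng MLK3_KD), substrate 500 µg/mL myelin basic protein. Buffer 20 mM Hepes pH 7.2, 5 mM EGTA, 15 mM MgCl2, 1 mM DTT, 25 mM β-glycerophosphate, 0.1% BSA, 2% DMSO.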
Target sequence in this assay (P80192 whole entry, the tested form may be a part): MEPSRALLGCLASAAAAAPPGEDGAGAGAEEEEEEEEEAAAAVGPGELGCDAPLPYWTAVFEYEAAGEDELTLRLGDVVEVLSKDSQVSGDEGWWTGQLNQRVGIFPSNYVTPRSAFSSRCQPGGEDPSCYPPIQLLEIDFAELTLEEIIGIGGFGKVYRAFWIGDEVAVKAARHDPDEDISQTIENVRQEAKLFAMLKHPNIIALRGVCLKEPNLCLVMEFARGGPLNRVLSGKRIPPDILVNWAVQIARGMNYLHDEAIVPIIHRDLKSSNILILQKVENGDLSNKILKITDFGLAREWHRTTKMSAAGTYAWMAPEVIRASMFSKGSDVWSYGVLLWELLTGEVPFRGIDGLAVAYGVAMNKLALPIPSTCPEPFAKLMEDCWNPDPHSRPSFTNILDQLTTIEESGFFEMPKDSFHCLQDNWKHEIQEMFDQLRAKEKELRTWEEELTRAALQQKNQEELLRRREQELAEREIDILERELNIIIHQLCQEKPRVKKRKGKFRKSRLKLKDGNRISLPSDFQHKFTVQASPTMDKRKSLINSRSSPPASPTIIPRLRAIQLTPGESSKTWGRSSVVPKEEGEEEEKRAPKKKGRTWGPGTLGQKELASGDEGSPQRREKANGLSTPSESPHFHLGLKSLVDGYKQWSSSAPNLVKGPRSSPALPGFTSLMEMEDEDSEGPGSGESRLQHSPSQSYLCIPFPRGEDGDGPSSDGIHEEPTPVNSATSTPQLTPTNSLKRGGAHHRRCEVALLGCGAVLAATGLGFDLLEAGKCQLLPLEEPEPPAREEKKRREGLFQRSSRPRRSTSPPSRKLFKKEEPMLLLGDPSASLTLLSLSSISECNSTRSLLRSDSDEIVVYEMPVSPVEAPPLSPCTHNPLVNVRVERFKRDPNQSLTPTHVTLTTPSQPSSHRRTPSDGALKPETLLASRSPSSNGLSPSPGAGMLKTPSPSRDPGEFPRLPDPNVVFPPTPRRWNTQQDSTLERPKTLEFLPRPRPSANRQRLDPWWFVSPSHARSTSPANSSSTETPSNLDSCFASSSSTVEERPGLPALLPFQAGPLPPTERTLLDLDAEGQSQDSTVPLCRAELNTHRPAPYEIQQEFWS

[2] = target: T2, Mitogen-activated protein kinase kinase kinase 11 (Homo sapiens, UniProt Q16584); assay: Inhibition of GST-fused human MLK3; procedure, shortened: as §1
Target sequence in this assay (Q16584 whole entry, the tested form may be a part): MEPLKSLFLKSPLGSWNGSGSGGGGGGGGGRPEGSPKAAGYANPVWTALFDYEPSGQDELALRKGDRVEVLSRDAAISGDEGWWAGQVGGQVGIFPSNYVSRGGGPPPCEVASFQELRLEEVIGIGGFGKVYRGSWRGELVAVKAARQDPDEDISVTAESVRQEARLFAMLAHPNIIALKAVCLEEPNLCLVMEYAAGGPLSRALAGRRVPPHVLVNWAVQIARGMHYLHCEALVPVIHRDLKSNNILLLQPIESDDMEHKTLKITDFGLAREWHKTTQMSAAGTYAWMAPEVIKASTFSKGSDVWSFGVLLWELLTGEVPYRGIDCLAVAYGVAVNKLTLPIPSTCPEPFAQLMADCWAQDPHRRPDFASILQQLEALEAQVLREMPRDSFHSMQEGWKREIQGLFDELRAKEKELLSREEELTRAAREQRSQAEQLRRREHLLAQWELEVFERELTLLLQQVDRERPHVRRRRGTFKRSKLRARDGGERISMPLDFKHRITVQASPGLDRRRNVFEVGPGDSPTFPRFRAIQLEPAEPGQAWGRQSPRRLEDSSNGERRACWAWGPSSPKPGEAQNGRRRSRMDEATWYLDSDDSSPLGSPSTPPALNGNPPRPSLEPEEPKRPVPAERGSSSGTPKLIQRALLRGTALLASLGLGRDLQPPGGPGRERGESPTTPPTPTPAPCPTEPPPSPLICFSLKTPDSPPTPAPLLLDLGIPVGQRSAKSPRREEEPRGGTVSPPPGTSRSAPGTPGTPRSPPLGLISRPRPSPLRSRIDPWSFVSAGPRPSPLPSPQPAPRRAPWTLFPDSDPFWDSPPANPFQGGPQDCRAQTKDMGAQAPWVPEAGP

[3] = target: T1, Mitogen-activated protein kinase kinase kinase 9; assay: Inhibition of GST-fused human MLK1 at 1 uM
Procedure, shortened: (§2)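 Baculovirus-expressed GST fusions of human MLK1 or MLK3 kinase domain (50 ng MLK1, 100 ng MLK3), myelin basic protein substrate at 500 µg/mL.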
Target sequence in this assay (P80192 whole entry, looked up, the tested form may be a part): as the sequence (P80192 whole entry, the tested form may be a part) above

[4] = target: T2, Mitogen-activated protein kinase kinase kinase 11; assay: Inhibition of GST-fused human MLK3 at 1 uM; procedure, shortened: as §2
Target sequence in this assay (Q16584 whole entry, looked up, the tested form may be a part): as the sequence (Q16584 whole entry, the tested form may be a part) above

[5] = target: T1, Mitogen-activated protein kinase kinase kinase 9; assay: Inhibition of GST-fused human MLK1 expressed in CHO cells assessed as MKK4 phosphorylation; format: cell-based
Procedure, shortened: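 CHO cells transfected with MLK1 plus dominant-negative MKK4 cDNA; phospho-MKK4 quantified by ELISA; IC50 derived.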
Target sequence in this assay (P80192 whole entry, the tested form may be a part): as the sequence (P80192 whole entry, the tested form may be a part) above

Structure (SMILES) | IC50 [1] [nM] | IC50 [2] [nM] | inhibition [3] [%] | inhibition [4] [%] | IC50 [5] [nM]
COc1ccc2c(c1)CCc1c-2c2c(c3c1[nH]c1ccccc13)CNC2=O | 188 | 274 | – | – | –
O=C1NCc2c1c1c(c3c2c2ccccc2n3CCO)CCc2cc(OCC3CC3)ccc2-1 | – | – | 30 | 32 | –
O=C1NCc2c1c1c(c3c2c2ccccc2n3CCO)CCc2cc(OCCOCc3ccccc3)ccc2-1 | – | – | 9 | 0 | –
O=C1NCc2c1c1c(c3c2c2ccccc2n3CCO)CCc2ccccc2-1 | – | 1000 | 14 | – | –
O=C1NCc2c1c1c(c3c2c2ccccc2n3CCO)CCc2cc(OCCO)ccc2-1 | – | – | – | 46 | –
O=C1NCc2c1c1c(c3c2c2ccccc2n3CCO)CCc2cc(OC3CCCC3)ccc2-1 | 49 | – | – | 32 | 345

Results, then the compound that gave them:

IC50 [1] [nM] | IC50 [2] [nM] | inhibition [3] [%] | inhibition [4] [%] | IC50 [5] [nM] | Structure (SMILES)
101 | 87 | – | – | – | COc1ccc2c(c1)CCc1c-2c2c(c3c4ccccc4n(CCCO)c13)CNC2=O
– | – | 9 | 0 | – | O=C1NCc2c1c1c(c3[nH]c4ccccc4c23)CCc2cc(O)ccc2-1
– | – | 32 | 30 | – | O=C1NCc2c1c1c(c3c2c2ccccc2n3CCO)CCc2cc(O)ccc2-1
